The values that follow come from ChEMBL document CHEMBL1129264, “Mercaptoacyl dipeptides as orally active dual inhibitors of angiotensin-converting enzyme and neutral endopeptidase” (1996).

Format in all cases: organism-based
Assay [1] addresses T1, Angiotensin-converting enzyme (Rattus norvegicus) (UniProt P47820).
T1 sequence (whole entry): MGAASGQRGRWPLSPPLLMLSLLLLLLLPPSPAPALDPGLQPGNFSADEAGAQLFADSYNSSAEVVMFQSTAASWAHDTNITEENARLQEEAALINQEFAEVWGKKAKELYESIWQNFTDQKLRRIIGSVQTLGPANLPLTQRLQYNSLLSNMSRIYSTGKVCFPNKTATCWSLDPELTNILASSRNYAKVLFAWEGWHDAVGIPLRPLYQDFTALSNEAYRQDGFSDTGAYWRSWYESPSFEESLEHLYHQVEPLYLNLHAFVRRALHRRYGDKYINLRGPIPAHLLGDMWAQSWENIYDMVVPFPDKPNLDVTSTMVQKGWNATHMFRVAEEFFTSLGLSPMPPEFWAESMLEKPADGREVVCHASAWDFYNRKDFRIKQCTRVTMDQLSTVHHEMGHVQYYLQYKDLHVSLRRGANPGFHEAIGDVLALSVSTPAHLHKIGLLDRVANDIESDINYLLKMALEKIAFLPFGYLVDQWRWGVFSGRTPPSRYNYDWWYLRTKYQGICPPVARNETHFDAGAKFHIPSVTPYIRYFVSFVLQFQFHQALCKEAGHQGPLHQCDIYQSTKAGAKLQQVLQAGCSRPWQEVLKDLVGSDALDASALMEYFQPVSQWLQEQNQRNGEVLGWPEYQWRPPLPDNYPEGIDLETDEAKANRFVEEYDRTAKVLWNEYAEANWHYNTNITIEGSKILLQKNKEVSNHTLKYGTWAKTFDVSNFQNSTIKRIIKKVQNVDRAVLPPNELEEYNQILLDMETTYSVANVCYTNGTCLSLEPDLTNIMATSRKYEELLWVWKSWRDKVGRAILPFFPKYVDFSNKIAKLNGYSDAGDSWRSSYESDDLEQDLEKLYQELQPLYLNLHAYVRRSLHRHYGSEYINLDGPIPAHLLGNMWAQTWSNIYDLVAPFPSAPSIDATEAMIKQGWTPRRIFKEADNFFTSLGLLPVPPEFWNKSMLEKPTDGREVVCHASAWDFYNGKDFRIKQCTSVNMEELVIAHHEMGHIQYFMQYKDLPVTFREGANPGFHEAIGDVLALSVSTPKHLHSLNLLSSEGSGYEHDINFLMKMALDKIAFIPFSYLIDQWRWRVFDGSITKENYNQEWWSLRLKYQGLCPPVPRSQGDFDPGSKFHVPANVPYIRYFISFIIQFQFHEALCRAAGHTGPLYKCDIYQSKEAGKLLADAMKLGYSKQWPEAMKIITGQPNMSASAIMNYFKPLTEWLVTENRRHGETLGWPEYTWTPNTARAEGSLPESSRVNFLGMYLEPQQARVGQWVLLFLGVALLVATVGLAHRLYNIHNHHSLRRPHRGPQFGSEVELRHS
Description: Compound was tested for plasma inhibition of Angiotensin I converting enzyme activity in the conscious rat. Expressed as Inhibition of AI pressor response at 6 hr at a dose of 14.4 mg/kg po. Further details: dose 14.4 mg/kg. The gist of the method: (§1)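 Male conscious normotensive Sprague-Dawley rats (275-390 g), prepared under methohexital sodium (75 mg/kg ip) with femoral arterial and venous catheters. The next day, pressor responses to three angiotensin-I challenges (300 ng/kg iv) were recorded. Compound was then given orally and angiotensin-I challenges were repeated at set times. Percent inhibition is relative to the mean of the three baseline responses.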

For assay [2], the target named is T1, Angiotensin-converting enzyme (Rattus norvegicus). Description: Compound was tested for plasma inhibition of Angiotensin I converting enzyme activity in the conscious rat. Expressed as Inhibition of AI pressor response at 1 hr at a dose of 14.4 mg/kg po. Also on record: dose 14.4 mg/kg. The method, boiled down:
(§2)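 Male conscious normotensive Sprague-Dawley rats (275-390 g), given femoral arterial and venous catheters under methohexital sodium (75 mg/kg ip) anesthesia. Next day, pressor responses to three angiotensin-I challenges (300 ng/kg iv) recorded by direct arterial pressure. Compound then dosed orally, and AI challenge repeated at set times. Each post-dose response compared with the mean of the three baseline responses, giving % inhibition.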

The target is the same in assay [3]. The assay is described as follows: Compound was tested for plasma inhibition of Angiotensin I converting enzyme activity in the conscious rat. Expressed as Inhibition of AI pressor response at 4 hr at a dose of 14.4 mg/kg po. Also on record: dose 14.4 mg/kg. The gist of the method: as §1
Assay [4] has the same target. Description: Compound was tested for plasma inhibition of Angiotensin I converting enzyme activity in the conscious rat. Expressed as Inhibition of AI pressor response at 2 hr at a dose of 14.4 mg/kg po. Further details: dose 14.4 mg/kg. The method, boiled down:
as §2

Assay [5] has the same target. Description: Compound was tested for plasma inhibition of Angiotensin I converting enzyme activity in the conscious rat. Expressed as Inhibition of AI pressor response at 6 hr at a dose of 13.5 mg/kg po. Also on record: dose 13.5 mg/kg. The method, boiled down: as §1
For assay [6] the target is unchanged. Description: Compound was tested for plasma inhibition of Angiotensin I converting enzyme activity in the conscious rat. Expressed as Inhibition of AI pressor response at 1 hr at a dose of 13.5 mg/kg po. Further details: dose 13.5 mg/kg. The method, boiled down:
as §2

Assay [7] shares this target. The assay is described as follows: Compound was tested for plasma inhibition of Angiotensin I converting enzyme activity in the conscious rat. Expressed as Inhibition of AI pressor response at 4 hr at a dose of 13.5 mg/kg po. Also on record: dose 13.5 mg/kg. The method, boiled down: as §1
Assay [8] shares this target. The assay is described as follows: Compound was tested for plasma inhibition of Angiotensin I converting enzyme activity in the conscious rat. Expressed as Inhibition of AI pressor response at 2 hr at a dose of 13.5 mg/kg po. Also on record: dose 13.5 mg/kg. The gist of the method: as §2
For assay [9] the target is unchanged. The assay is described as follows: Compound was tested for plasma inhibition of Angiotensin I converting enzyme activity in the conscious rat. Expressed as Inhibition of AI pressor response at 2 hr at a dose of 13.7 mg/kg po. Also on record: dose 13.7 mg/kg. The gist of the method: as §2
Assay [10] has the same target. The assay is described as follows: Compound was tested for plasma inhibition of Angiotensin I converting enzyme activity in the conscious rat. Expressed as Inhibition of AI pressor response at 1 hr at a dose of 13.7 mg/kg po. Also on record: dose 13.7 mg/kg. The gist of the method:
as §2

For assay [11] the target is unchanged. The assay is described as follows: Compound was tested for plasma inhibition of Angiotensin I converting enzyme activity in the conscious rat. Expressed as Inhibition of AI pressor response at 4 hr at a dose of 13.7 mg/kg po. Further details: dose 13.7 mg/kg. The method, boiled down: as §1
For assay [12] the target is unchanged. The assay is described as follows: Compound was tested for plasma inhibition of Angiotensin I converting enzyme activity in the conscious rat. Expressed as Inhibition of AI pressor response at 6 hr at a dose of 13.7 mg/kg po. Further details: dose 13.7 mg/kg. The gist of the method: as §1
Assay [13] shares this target. Description: Compound was tested for plasma inhibition of Angiotensin I converting enzyme activity in the conscious rat. Expressed as Inhibition of AI pressor response at 2 hr at a dose of 12.1 mg/kg po. Also on record: dose 12.1 mg/kg. The method, boiled down:
as §2

The target is the same in assay [14]. The assay is described as follows: Compound was tested for plasma inhibition of Angiotensin I converting enzyme activity in the conscious rat. Expressed as Inhibition of AI pressor response at 6 hr at a dose of 12.1 mg/kg po. Also on record: dose 12.1 mg/kg. The gist of the method:
as §1

Assay [15] shares this target. Description: Compound was tested for plasma inhibition of Angiotensin I converting enzyme activity in the conscious rat. Expressed as Inhibition of AI pressor response at 1 hr at a dose of 12.1 mg/kg po. Further details: dose 12.1 mg/kg. The method, boiled down:
as §2

For assay [16] the target is unchanged. The assay is described as follows: Compound was tested for plasma inhibition of Angiotensin I converting enzyme activity in the conscious rat. Expressed as Inhibition of AI pressor response at 4 hr at a dose of 12.1 mg/kg po. Further details: dose 12.1 mg/kg. The gist of the method:
as §2

Assay [17] shares this target. Description: Compound was tested for plasma inhibition of Angiotensin I converting enzyme activity in the conscious rat. Expressed as Inhibition of AI pressor response at 6 hr at a dose of 14.5 mg/kg po. Also on record: dose 14.5 mg/kg. The method, boiled down: as §1
For assay [18] the target is unchanged. Description: Compound was tested for plasma inhibition of Angiotensin I converting enzyme activity in the conscious rat. Expressed as Inhibition of AI pressor response at 1 hr at a dose of 14.5 mg/kg po. Also on record: dose 14.5 mg/kg. The gist of the method: as §2
For assay [19] the target is unchanged. Description: Compound was tested for plasma inhibition of Angiotensin I converting enzyme activity in the conscious rat. Expressed as Inhibition of AI pressor response at 4 hr at a dose of 14.5 mg/kg po. Also on record: dose 14.5 mg/kg. The method, boiled down:
as §1

Assay [20] has the same target. Description: Compound was tested for plasma inhibition of Angiotensin I converting enzyme activity in the conscious rat. Expressed as Inhibition of AI pressor response at 2 hr at a dose of 14.5 mg/kg po. Further details: dose 14.5 mg/kg. The gist of the method:
as §2

Structures are written as SMILES.

Take `CCOC(=O)[C@H](Cc1ccc(OC(=O)c2cccs2)cc1)NC(=O)C1(NC(=O)[C@H](SC(C)=O)C(C)C)CCCC1`: the inhibition was determined as 26% in assay [1], 29% in assay [2], 36% in [3] and 37% in [4].

For `CCOC(=O)Oc1ccc(C[C@H](NC(=O)C2(NC(=O)[C@H](SC(C)=O)C(C)C)CCCC2)C(=O)OCC)cc1`, the inhibition in assay [5] was 21%; in assay [6], 24%; in [7], 25%; in assay [8], 28%.

For `CCCCOC(=O)[C@H](Cc1ccc(O)cc1)NC(=O)C1(NC(=O)[C@H](SC(=O)C2CCCC2)C(C)C)CCCC1`, the inhibition was found to be 49% in [9], 57% in assay [10], 38% in [11] and 27% in assay [12].

As for `CC(=O)S[C@@H](C(=O)NC1(C(=O)N[C@@H](Cc2ccc(O)cc2)C(=O)OC(C)C)CCCC1)C(C)C`, the inhibition is 85% in [13], 78% in [14], 67% in [15] and 81% in assay [16].

With `CCCCOC(=O)[C@H](Cc1ccc(O)cc1)NC(=O)C1(NC(=O)[C@H](SC(=O)CN2CCOCC2)C(C)C)CCCC1`, the inhibition in assay [17] was found to be 12%; in assay [18], 57%; in assay [19], 34%; in [20], 53%.

Consider `CCCCOC(=O)[C@H](Cc1ccc(O)cc1)NC(=O)C1(NC(=O)[C@H](SC(=O)CN2CCCCC2)C(C)C)CCCC1`, for which the inhibition amounted to 26% in [1], 65% in [2], 50% in assay [3] and 55% in assay [4].
